Data: ChEMBL document CHEMBL1208778, “Synthesis and anti-cancer activity of chalcone linked imidazolones” (2010)
Activity calls are given as the source filed them. No cut-off for these calls is given here.

How the values were obtained:
[1] = Growth inhibition of human RPMI8266 cells; assay type: functional
Procedure, shortened: (§1)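 Five-dose testing was run within the NCI (Bethesda) in vitro Anticancer Screen Program on a panel of 53 human tumour cell lines from nine cancer types. Growth inhibition is reported as GI50.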

K562 = experiment: Growth inhibition of human K562 cells; assay type: functional; procedure, shortened: as §1
A549 = experiment: Growth inhibition of human A549 cells; assay type: functional; procedure, shortened: as §1
EKVX = experiment: Growth inhibition of human EKVX cells; assay type: functional; procedure, shortened: as §1
HOP-62 = experiment: Growth inhibition of human HOP62 cells; assay type: functional; procedure, shortened: as §1
HOP-92 = experiment: Growth inhibition of human HOP92 cells; assay type: functional; procedure, shortened: as §1
NCI-H226 = experiment: Growth inhibition of human NCI-H226 cells; assay type: functional; procedure, shortened: as §1
NCI-H23 = experiment: Growth inhibition of human NCI-H23 cells; assay type: functional; procedure, shortened: as §1
NCI-H322M = experiment: Growth inhibition of human NCI-H322M cells; assay type: functional; procedure, shortened: as §1
NCI-H460 = experiment: Growth inhibition of human NCI-H460 cells; assay type: functional; procedure, shortened: as §1
NCI-H522 = experiment: Growth inhibition of human NCI-H522 cells; assay type: functional; procedure, shortened: as §1
COLO 205 = experiment: Growth inhibition of human COLO205 cells; assay type: functional; procedure, shortened: as §1
HCC 2998 = experiment: Growth inhibition of human HCC2998 cells; assay type: functional; procedure, shortened: as §1
HCT-116 = experiment: Growth inhibition of human HCT116 cells; assay type: functional; procedure, shortened: as §1
HCT-15 = experiment: Growth inhibition of human HCT15 cells; assay type: functional; procedure, shortened: as §1
HT-29 = experiment: Growth inhibition of human HT-29 cells; assay type: functional; procedure, shortened: as §1
KM12 = experiment: Growth inhibition of human KM12 cells; assay type: functional; procedure, shortened: as §1
SW-620 = experiment: Growth inhibition of human SW620 cells; assay type: functional
Procedure, shortened: (§2)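 Compounds that passed a preliminary screen were tested at five doses in the NCI (Bethesda) in vitro Anticancer Screen Program against a 53-line human tumour panel spanning leukemia, lung, colon, CNS, melanoma, ovarian, renal, prostate and breast. Growth inhibition is reported as GI50.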

SF-268 = experiment: Growth inhibition of human SF268 cells; assay type: functional; procedure, shortened: as §1
SF-295 = experiment: Growth inhibition of human SF295 cells; assay type: functional; procedure, shortened: as §1
SF-539 = experiment: Growth inhibition of human SF539 cells; assay type: functional; procedure, shortened: as §1
SNB-19 = experiment: Growth inhibition of human SNB19 cells; assay type: functional; procedure, shortened: as §2
SNB-75 = experiment: Growth inhibition of human SNB75 cells; assay type: functional; procedure, shortened: as §2
U-251 = experiment: Growth inhibition of human U251 cells; assay type: functional; procedure, shortened: as §2
A498 = experiment: Growth inhibition of human A498 cells; assay type: functional; procedure, shortened: as §1
786-0 = experiment: Growth inhibition of human 786-0 cells; assay type: functional; procedure, shortened: as §1
ACHN = experiment: Growth inhibition of human ACHN cells; assay type: functional; procedure, shortened: as §1
CAKI-1 = experiment: Growth inhibition of human Caki1 cells; assay type: functional; procedure, shortened: as §1
RXF 393 = experiment: Growth inhibition of human RXF393 cells; assay type: functional; procedure, shortened: as §1
SN12C = experiment: Growth inhibition of human SN12C cells; assay type: functional; procedure, shortened: as §2
TK-10 = experiment: Growth inhibition of human TK10 cells; assay type: functional; procedure, shortened: as §2
UO-31 = experiment: Growth inhibition of human UO31 cells; assay type: functional; procedure, shortened: as §2
PC-3 = experiment: Growth inhibition of human PC3 cells; assay type: functional; procedure, shortened: as §1
OVCAR-3 = experiment: Growth inhibition of human OVCAR-3 cells; assay type: functional; procedure, shortened: as §1
OVCAR-4 = experiment: Growth inhibition of human OVCAR4 cells; assay type: functional; procedure, shortened: as §1
OVCAR-5 = experiment: Growth inhibition of human OVCAR5 cells; assay type: functional; procedure, shortened: as §1
OVCAR-8 = experiment: Growth inhibition of human OVCAR8 cells; assay type: functional; procedure, shortened: as §1
NCI/ADR-RES = experiment: Growth inhibition of human NCI/ADR-RES cells; assay type: functional; procedure, shortened: as §1
SK-OV-3 = experiment: Growth inhibition of human SKOV3 cells; assay type: functional; procedure, shortened: as §2
MCF7 [2] = experiment: Growth inhibition of human MCF7 cells; assay type: functional; procedure, shortened: as §1
MDA-MB-231 = experiment: Growth inhibition of human MDA-MB-231 cells; assay type: functional; procedure, shortened: as §1
[3] = Growth inhibition of human Hs 578T cells; assay type: functional; procedure, shortened: as §1
BT-549 = experiment: Growth inhibition of human BT549 cells; assay type: functional; procedure, shortened: as §1
T47D = experiment: Growth inhibition of human T47D cells; assay type: functional; procedure, shortened: as §2
LOX IMVI = experiment: Growth inhibition of human LOXIMVI cells; assay type: functional; procedure, shortened: as §1
Malme-3M = experiment: Growth inhibition of human MALME-3M cells; assay type: functional; procedure, shortened: as §1
M14 = experiment: Growth inhibition of human M14 cells; assay type: functional; procedure, shortened: as §1
MDA-MB-435 = experiment: Growth inhibition of human MDA-MB-435 cells; assay type: functional; procedure, shortened: as §1
SK-MEL-2 = experiment: Growth inhibition of human SK-MEL-2 cells; assay type: functional; procedure, shortened: as §1
SK-MEL-28 = experiment: Growth inhibition of human SK-MEL-28 cells; assay type: functional; procedure, shortened: as §1
SK-MEL-5 = experiment: Growth inhibition of human SK-MEL-5 cells; assay type: functional; procedure, shortened: as §1
UACC-257 = experiment: Growth inhibition of human UACC257 cells; assay type: functional; procedure, shortened: as §2
UACC-62 = experiment: Growth inhibition of human UACC62 cells; assay type: functional; procedure, shortened: as §2
MCF7 [4] = experiment: Cell cycle arrest in human MCF7 cells assessed as accumulation at G0 phase at 10 uM after 24 hrs by FACS analysis; assay type: functional
Procedure, shortened: (§3)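 MCF-7 breast carcinoma cells were exposed to 10 µM test compound for 24 h, with DMSO as the vehicle control. Cell-cycle distribution was read by FACS as the percentage of cells in G0, G1, S and G2/M.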

MCF7 [5] = experiment: Cell cycle arrest in human MCF7 cells assessed as accumulation at G1 phase at 10 uM after 24 hrs by FACS analysis; assay type: functional; procedure, shortened: as §3
MCF7 [6] = experiment: Cell cycle arrest in human MCF7 cells assessed as accumulation at S phase at 10 uM after 24 hrs by FACS analysis; assay type: functional; procedure, shortened: as §3
MCF7 [7] = experiment: Cell cycle arrest in human MCF7 cells assessed as accumulation at G2/M phase at 10 uM after 24 hrs by FACS analysis; assay type: functional; procedure, shortened: as §3
MCF7 [8] = experiment: Cell cycle arrest in human MCF7 cells assessed as accumulation at G0 phase at 30 uM after 24 hrs by FACS analysis; assay type: functional
Procedure, shortened: (§4)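 MCF-7 cells were treated at 30 µM for 24 h alongside a DMSO control. Fractions in G0, G1, S and G2/M phases were measured by FACS, and values are means of three experiments.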

MCF7 [9] = experiment: Cell cycle arrest in human MCF7 cells assessed as accumulation at G1 phase at 30 uM after 24 hrs by FACS analysis; assay type: functional; procedure, shortened: as §4
MCF7 [10] = experiment: Cell cycle arrest in human MCF7 cells assessed as accumulation at S phase at 30 uM after 24 hrs by FACS analysis; assay type: functional; procedure, shortened: as §4
MCF7 [11] = experiment: Cell cycle arrest in human MCF7 cells assessed as accumulation at G2/M phase at 30 uM after 24 hrs by FACS analysis; assay type: functional; procedure, shortened: as §4
MCF7 [12] = experiment: Induction of apoptosis in human MCF7 cells assessed as decrease in procaspase 7 level at 30 uM after 24 hrs by Western blot analysis; assay type: functional, cell-based
Procedure, shortened: (§5)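 MCF-7 breast carcinoma cells were exposed to 30 µM compound for 24 h, with CA-4 as positive control. Cell lysates were then immunoblotted with antibodies to procaspase-7 and cleavage-specific PARP, using β-actin as loading control.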

MCF7 [13] = experiment: Induction of apoptosis in human MCF7 cells assessed as […] in PARP cleavage at 30 uM after 24 hrs by Western blot analysis; assay type: functional, cell-based; procedure, shortened: as §5

Question: Which GI50 [1] does the source give for `COc1cc(/C=C/C(=O)c2cccc(-n3cc(-c4ccc(Cl)cc4)[nH]c3=O)c2)ccc1O` here?
Answer: 1.33 µM

Question: And the GI50 (K562)?
Answer: 1.42 µM

Question: And the GI50 (A549)?
Answer: 6.78 µM

Question: What about the GI50 (EKVX) of the same compound?
Answer: 9.61 µM

Question: What about the GI50 (HOP-62) of the same compound?
Answer: 2.84 µM

Question: What about the GI50 (HOP-92) of the same compound?
Answer: 1.26 µM

Question: What about the GI50 (NCI-H226) of the same compound?
Answer: 2.77 µM

Question: And the GI50 (NCI-H23)?
Answer: 3.18 µM

Question: And the GI50 (NCI-H322M)?
Answer: 4.58 µM

Question: What about the GI50 (NCI-H460) of the same compound?
Answer: 3.9 µM

Question: What about the GI50 (NCI-H522) of the same compound?
Answer: 2.36 µM

Question: And the GI50 (COLO 205)?
Answer: 3.4 µM

Question: What about the GI50 (HCC 2998) of the same compound?
Answer: 1.85 µM

Question: And the GI50 (HCT-116)?
Answer: 1.46 µM

Question: What about the GI50 (HCT-15) of the same compound?
Answer: 1.8 µM

Question: What about the GI50 (HT-29) of the same compound?
Answer: 2.97 µM

Question: What about the GI50 (KM12) of the same compound?
Answer: 1.48 µM

Question: What about the GI50 (SW-620) of the same compound?
Answer: 2 µM

Question: And the GI50 (SF-268)?
Answer: 2.5 µM

Question: What about the GI50 (SF-295) of the same compound?
Answer: 10.5 µM

Question: What about the GI50 (SF-539) of the same compound?
Answer: 1.78 µM

Question: And the GI50 (SNB-19)?
Answer: 3.17 µM

Question: What about the GI50 (SNB-75) of the same compound?
Answer: 2.75 µM

Question: And the GI50 (U-251)?
Answer: 2.23 µM

Question: What about the GI50 (A498) of the same compound?
Answer: 2.82 µM

Question: And the GI50 (786-0)?
Answer: 2.07 µM

Question: What about the GI50 (ACHN) of the same compound?
Answer: 2.19 µM

Question: And the GI50 (CAKI-1)?
Answer: 2.64 µM

Question: What about the GI50 (RXF 393) of the same compound?
Answer: 6.4 µM

Question: And the GI50 (SN12C)?
Answer: 2.87 µM

Question: And the GI50 (TK-10)?
Answer: 4.67 µM

Question: What about the GI50 (UO-31) of the same compound?
Answer: 1.67 µM

Question: And the GI50 (PC-3)?
Answer: 1.95 µM

Question: What about the GI50 (OVCAR-3) of the same compound?
Answer: 1.56 µM

Question: And the GI50 (OVCAR-4)?
Answer: 4.64 µM

Question: What about the GI50 (OVCAR-5) of the same compound?
Answer: 2 µM

Question: And the GI50 (OVCAR-8)?
Answer: 4.18 µM

Question: And the GI50 (NCI/ADR-RES)?
Answer: 2.28 µM

Question: What about the GI50 (SK-OV-3) of the same compound?
Answer: 3.19 µM

Question: And the GI50 (MCF7 [2])?
Answer: 2.3 µM

Question: And the GI50 (MDA-MB-231)?
Answer: 3.87 µM

Question: What about the GI50 [3] of the same compound?
Answer: 4.67 µM

Question: And the GI50 (BT-549)?
Answer: 2.52 µM

Question: What about the GI50 (T47D) of the same compound?
Answer: 3.09 µM

Question: What about the GI50 (LOX IMVI) of the same compound?
Answer: 1.63 µM

Question: And the GI50 (Malme-3M)?
Answer: 3.06 µM

Question: What about the GI50 (M14) of the same compound?
Answer: 2.86 µM

Question: What about the GI50 (MDA-MB-435) of the same compound?
Answer: 2.25 µM

Question: And the GI50 (SK-MEL-2)?
Answer: 3.66 µM

Question: And the GI50 (SK-MEL-28)?
Answer: 2.06 µM

Question: And the GI50 (SK-MEL-5)?
Answer: 1.8 µM

Question: What about the GI50 (UACC-257) of the same compound?
Answer: 8.69 µM

Question: And the GI50 (UACC-62)?
Answer: 2.74 µM

Question: What about the Activity (MCF7 [4]) of the same compound?
Answer: 3.56%

Question: And the Activity (MCF7 [5])?
Answer: 46.69%

Question: And the Activity (MCF7 [6])?
Answer: 18.1%

Question: And the Activity (MCF7 [7])?
Answer: 31.65%

Question: And the Activity (MCF7 [8])?
Answer: 32.89%

Question: What about the Activity (MCF7 [9]) of the same compound?
Answer: 50.61%

Question: And the Activity (MCF7 [10])?
Answer: 6.17%

Question: And the Activity (MCF7 [11])?
Answer: 10.35%

Question: What about the Activity (MCF7 [12]) of the same compound?
Answer: Active

Question: What about the Activity (MCF7 [13]) of the same compound?
Answer: Active
